A short description of experiment [1]: Inhibition of amyloid beta (1 to 40) aggregation by beta amyloid self seeding radioassay. In short, it runs like this:
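Aβ(1-40) at 30 μM unlabeled, plus a tracer amount of 125I-Aβ(1-40), incubated with compound in 50 mM NaPi, 150 mM NaCl, 1 M urea, 0.02% w/v NaN3, pH 7.5. Radiolabeled fibrils retained on a 0.2 µm filter were measured. Eight compound concentrations were tested, and IC50 was taken by logit transformation of the titration curves. Values are the average of two separate experiments.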

The nature of experiment [2]: Inhibition of amyloid beta (1 to 40) aggregation by beta amyloid self seeding thioflavin T assay. An outline of the steps: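 Compound was incubated with 30 μM Aβ(1-40) in 50 mM NaPi, 150 mM NaCl, 1 M urea, 0.02% w/v NaN3, pH 7.5. Thioflavin T at 5 µM was added after fibril formation, and fluorescence was read as β-sheet fibril content. IC50 came from eight concentrations by logit transformation of the titration curves. Values are the mean of two separate experiments.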

A short description of experiment [3]: Inhibition of amyloid beta (1 to 40) aggregation assessed as appearance of smaller fragmented amyloid beta species at 50 uM by atomic force microscopy study.
For experiment [4], the system named is Mus musculus. Briefly: Reduction in mean senile plaque area in Tg2576 mouse overexpressing human betaAPP695SWE at 200 mg/kg/day, po administered with chow. Type of experiment: functional. Also on record: scale not given: the % may be the effect or the level left.
Experiment [5] deals with Mus musculus. The experiment is described as follows: Reduction in senile plaque load in Tg2576 mouse overexpressing human betaAPP695SWE at 200 mg/kg/day, po administered with chow for 7 months. Type of experiment: functional. Further details: scale not given: the % may be the effect or the level left.

Calls of active or inactive are those of the source. The rule behind the calls is not given here.

This note sets out measurements from ChEMBL document CHEMBL1143331, “The synthesis and structure-activity relationship of substituted N-phenyl anthranilic acid analogs as amyloid aggregation inhibitors” (Bioorg Med Chem Lett, 2009).

For `O=C(O)c1ccccc1Nc1ccc(CCc2ccc(Cl)cc2Cl)cc1`, the IC50 (usually the concentration at which inhibition is half-maximal) in experiment [1] was > 100 µM; in experiment [2], 51 µM.
For `O=C(O)c1cccnc1Nc1ccc(CCc2ccc(Cl)c(Cl)c2)cc1`, the IC50 was found to be 7 µM in experiment [1] and 2 µM in experiment [2].
For the compound `O=C(O)c1ccccc1Nc1ccc(CCCc2ccccc2)cc1`, the IC50 stood at 14 µM in experiment [1] and 5 µM in experiment [2].
For `O=C(O)c1ccccc1Nc1ccc(CCc2ccc(Cl)cc2)cc1`, in that order: > 100 µM and 3 µM.
On the same counts, the results for `O=C(O)c1cccc(C(F)(F)F)c1Nc1ccc(CCc2ccc(Cl)c(Cl)c2)cc1` are > 100 µM and 30 µM.
For `O=C(O)c1ccccc1Nc1ccc(CCCc2ccc(Cl)cc2Cl)cc1`, the IC50 in experiment [1] and in experiment [2] was 2 µM in each case.
Turning to `O=C(O)c1ccccc1Nc1ccc(CCCc2ccc(Cl)cc2)cc1`, the IC50 in experiment [1] amounted to 3 µM; in experiment [2], 2 µM.
For `CCN(CC)c1ccc(Nc2ccc(CCc3ccc(Cl)c(Cl)c3)cc2)c(C(=O)O)c1`, in that order: > 100 µM and 53 µM.
As to `O=C(O)c1cc([N+](=O)[O-])ccc1Nc1ccc(CCc2cccc(Cl)c2)cc1`, the IC50 is 33 µM in experiment [1] and 0.3 µM in experiment [2].
On to `O=C(O)c1ccccc1Nc1ccc(CCCc2cccc(Cl)c2)cc1`, for which the IC50 in experiment [1] was 4 µM; in experiment [2], 3 µM.
On the same counts, the results for `Cc1ccc(Nc2ccc(CCc3ccc(Cl)c(Cl)c3)cc2)c(C(=O)O)c1` are > 100 µM and 2 µM.
On the same counts, the results for `Cc1ccc(Nc2ccc(CCCc3ccc(Cl)c(Cl)c3)cc2)c(C(=O)O)c1` are > 100 µM and > 100 µM.
For `O=C(O)c1ccccc1Nc1ccc(CCCc2cccc(Br)c2)cc1`, in that order: 2 µM and 3 µM.
As for `O=C(O)c1ccccc1Nc1ccc(CCCc2ccc(F)c(C(F)(F)F)c2)cc1`, the IC50 amounted to 5 µM in experiment [1] and 3 µM in experiment [2].
On the same counts, the results for `O=C(O)c1ccccc1Nc1ccc(CCCc2ccc(F)c(F)c2)cc1` are 8 µM and 5 µM.
For the compound `Cc1ccc(Nc2ccc(CCCc3ccc(C)c(C)c3)cc2)c(C(=O)O)c1`, the IC50 in experiment [1] worked out at 16 µM; in experiment [2] it was 3 µM.
For `O=C(O)c1cc(F)ccc1Nc1ccc(CCCc2ccc(Cl)c(Cl)c2)cc1`, in that order: 86 µM and 1 µM.
On the same counts, the results for `Cc1ccc(CCCc2ccc(Nc3ccc([N+](=O)[O-])cc3C(=O)O)cc2)cc1C` are 14 µM and 6 µM.
For `O=C(O)c1ccccc1Nc1ccc(CCc2cccc(Cl)c2)cc1`, in that order: > 100 µM and 19 µM.
In the case of `O=C(O)c1ccc(C(F)(F)F)cc1Nc1ccc(CCc2ccc(Cl)c(Cl)c2)cc1`, the IC50 in experiment [1] worked out at 27 µM; in experiment [2] it was 4 µM.
Regarding `O=C(O)c1ccccc1Nc1ccc(CCc2ccccc2Cl)cc1`, the IC50 in experiment [1] is > 100 µM; in experiment [2] it was 5 µM.
For `O=C(O)c1cc([N+](=O)[O-])ccc1Nc1ccc(CCc2ccccc2)cc1`, the half-inhibitory concentration (IC50) in experiment [1] was 70 µM; in experiment [2], 1.5 µM.
As to `O=C(O)c1cc([N+](=O)[O-])ccc1Nc1ccc(CCN2CCC3CCCCC3C2)cc1` (stereo not given), the IC50 in experiment [1] came out at 5 µM; in experiment [2] it was 1 µM.
For `O=C(O)c1ccccc1Nc1ccc(CCc2ccc(F)c(F)c2)cc1`, in that order: > 100 µM and 2 µM.
For `O=C(O)c1cccnc1Nc1ccc(CCCc2ccc(Cl)c(Cl)c2)cc1`, in that order: 60 µM and 5 µM.
On the same counts, the results for `Cc1ccc(CCc2ccc(Nc3ccc([N+](=O)[O-])cc3C(=O)O)cc2)cc1C` are 12 µM and 2 µM.
For `COc1ccc(CCCc2ccc(Nc3ccccc3C(=O)O)cc2)cc1`, the IC50 in experiment [1] worked out at 30 µM; in experiment [2], 17 µM.
For `O=C(O)c1cccc(Nc2ccc(CCc3ccc(Cl)c(Cl)c3)cc2)c1`, in that order: > 100 µM and 10 µM.
Consider `COC(=O)c1ccc(Nc2ccc(CCc3ccc(Cl)c(Cl)c3)cc2)cc1`, for which the IC50 in experiment [1] and in experiment [2] was > 100 µM throughout.
On to `O=C(O)c1cc(Nc2ccc(CCc3ccc(Cl)c(Cl)c3)cc2)ccc1F`, for which the IC50 in experiment [1] is > 100 µM; in experiment [2] it was 3 µM.
As to `COc1ccc(CCCc2ccc(Nc3cc(F)ccc3C(=O)O)cc2)cc1`, the figures for the IC50 in experiment [1] and in experiment [2] were 14 µM and 9 µM, respectively.
As to `CCN(CC)c1ccc(CCCc2ccc(Nc3ccccc3C(=O)O)cc2)cc1`, the IC50 in experiment [1] turned out to be 3 µM; in experiment [2], 1 µM.
On the same counts, the results for `O=C(O)c1ccccc1Nc1ccc(CCCc2ccccc2Cl)cc1` are 6 µM and 2 µM.
As for `Cc1ccc(CCCc2ccc(Nc3ncccc3C(=O)O)cc2)cc1C`, the IC50 was determined as 14 µM in experiment [1] and 9 µM in experiment [2].
For `O=C(O)c1cc([N+](=O)[O-])ccc1Nc1ccc(CCc2ccc(F)c(F)c2)cc1`, in that order: 41 µM and 4 µM.
On the same counts, the results for `O=C(O)c1ccccc1Nc1ccc(CCc2cccc(F)c2)cc1` are > 100 µM and 70 µM.
As for `Cc1ccc(CCCc2ccc(Nc3cc(F)ccc3C(=O)O)cc2)cc1C`, the IC50 stood at 12 µM in experiment [1] and 5.4 µM in experiment [2].
For `CCCCN(CCCC)c1ccc(CCc2ccc(Nc3ccc([N+](=O)[O-])cc3C(=O)O)cc2)cc1`, in that order: 15 µM and 1 µM.
Regarding `COc1ccc(CCc2ccc(Nc3ccccc3C(=O)O)cc2)cc1`, the IC50 in experiment [1] and in experiment [2] was > 100 µM each time.
On to `Cc1ccc(CCCc2ccc(Nc3ccccc3C(=O)O)cc2)cc1C`, for which the IC50 stood at 6 µM in experiment [1] and 3 µM in experiment [2].
On the same counts, the results for `O=C(O)c1cc([N+](=O)[O-])ccc1Nc1ccc(CCCc2ccc(Cl)c(Cl)c2)cc1` are > 100 µM and 1 µM.
For `O=C(O)c1cc([N+](=O)[O-])ccc1Nc1ccc(CCc2ccc(Cl)cc2)cc1`, the IC50 came to 15 µM in experiment [1] and 0.4 µM in experiment [2].
For `O=C(O)c1cc([N+](=O)[O-])ccc1Nc1ccc(CCc2ccc(Cl)c(C(F)(F)F)c2)cc1`, in that order: 16 µM and 1 µM.
As to `Cc1ccc(CCc2ccc(Nc3ccccc3C(=O)O)cc2)cc1C`, the IC50 in experiment [1] was > 100 µM; in experiment [2] it was 10 µM.
`O=C(O)c1ccccc1Nc1ccc(CCc2ccccc2)cc1`: the IC50 in experiment [1] was found to be 60 µM; in experiment [2], 10 µM.
On the same counts, the results for `O=C(O)c1cc(Nc2ccc(CCc3ccc(Cl)c(Cl)c3)cc2)ccc1C(F)(F)F` are > 100 µM and 35 µM.
Consider `O=C(O)c1ccccc1Nc1ccc(CCc2ccc(Cl)c(Cl)c2)cc1`, for which the IC50 in experiment [1] was > 100 µM; in experiment [2], 2 µM. For the same compound, the outcome in experiment [3] was Active. Besides, the Activity with Mus musculus [4] is 2.1%; with Mus musculus [5], 44%.
Consider `O=C(O)c1ccccc1Nc1ccc(CCc2ccc(F)c(C(F)(F)F)c2)cc1`, for which the IC50 was > 100 µM in experiment [1] and 2 µM in experiment [2].
On the same counts, the results for `Cc1ccc(CCCc2ccc(Nc3ccc(F)cc3C(=O)O)cc2)cc1C` are > 100 µM and 1 µM.
For `O=C(O)c1c(Nc2ccc(CCc3ccc(Cl)c(Cl)c3)cc2)cccc1C(F)(F)F`, in that order: 70 µM and 0.1 µM.
For `O=C(O)c1cc([N+](=O)[O-])ccc1Nc1ccc(CCc2ccc(Cl)c(Cl)c2)cc1`, in that order: 43 µM and 0.5 µM.
On to `O=C(O)c1ccccc1Nc1ccc(CCCc2cc(Cl)cc(Cl)c2)cc1`, for which the IC50 in experiment [1] and in experiment [2] was 3 µM throughout.
Regarding `COc1ccc(CCCc2ccc(Nc3ccc(F)cc3C(=O)O)cc2)cc1`, the IC50 in experiment [1] amounted to 14 µM; in experiment [2], 10 µM.
On the same counts, the results for `O=C(O)c1ccccc1Nc1ccc(CCN2CCC3CCCCC3C2)cc1` (stereo not given) are > 100 µM and 1 µM.
For `O=C(O)c1ccccc1Nc1ccc(CCc2cc(Cl)cc(Cl)c2)cc1`, in that order: > 100 µM and 15 µM.
For `O=C(O)c1cc([N+](=O)[O-])ccc1Nc1ccc(CCc2ccc(F)c(C(F)(F)F)c2)cc1`, in that order: 3 µM and 0.8 µM.
Turning to `O=C(O)c1ccc(Nc2ccc(CCc3ccc(Cl)c(Cl)c3)cc2)cc1`, the results for the IC50 in experiment [1] and in experiment [2] were > 100 µM and 10 µM, respectively.
Consider `Cc1ccc(CCc2ccc(Nc3ccccc3C(=O)O)cc2)cc1Cl`, for which the figures for the IC50 in experiment [1] and in experiment [2] were 88 µM and 1 µM, respectively.
Take `O=C(O)c1cc([N+](=O)[O-])ccc1Nc1ccc(CCc2ccc(Cl)cc2Cl)cc1`: the IC50 in experiment [1] amounted to 17 µM; in experiment [2], 4 µM.
On to `Cc1ccc(CCCc2ccc(Nc3ccccc3C(=O)O)cc2)cc1`, for which the IC50 in experiment [1] is 9 µM; in experiment [2] it was 1 µM.
In the case of `O=C(O)c1cc([N+](=O)[O-])ccc1Nc1ccc(CCc2ccccc2Cl)cc1`, the results for the IC50 in experiment [1] and in experiment [2] were 3 µM and 0.5 µM, respectively.
